The values that follow come from ChEMBL document CHEMBL1153582, “Expedient solid-phase synthesis of both symmetric and asymmetric diol libraries targeting aspartic proteases” (Bioorg Med Chem Lett, 2009).

In general, IC50 refers to the midpoint of a concentration-inhibition curve. Read a low IC50 as greater potency in that assay. One may read the Ki as the equilibrium dissociation constant of an inhibitor or competing ligand from its target. A lower Ki goes with higher affinity.

Each structure is given as a SMILES string.

For assay [1], the target named is Plasmepsin I (Plasmodium falciparum, UniProt P39898). Kind of assay: Inhibition of Plasmodium falciparum plasmepsin-1 in fluorescence microplate assay. The gist of the method:
(§1)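 Library products were used as crude material, without purification, for direct in situ screening in a standard fluorescence microplate assay. IC50 was taken from inhibition curves plotted against log inhibitor concentration in nM.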

For assay [2], the target named is Plasmepsin II (Plasmodium falciparum, UniProt P46925). Description: Inhibition of Plasmodium falciparum plasmepsin-2 in fluorescence microplate assay. The method, boiled down:
as §1

Assay [3] addresses Protease (Human immunodeficiency virus 1, UniProt Q9YQ12). Description: Inhibition of HIV1 protease by fluorescence microplate assay. The gist of the method:
as §1

Sequence of Plasmepsin II (P46925 whole entry): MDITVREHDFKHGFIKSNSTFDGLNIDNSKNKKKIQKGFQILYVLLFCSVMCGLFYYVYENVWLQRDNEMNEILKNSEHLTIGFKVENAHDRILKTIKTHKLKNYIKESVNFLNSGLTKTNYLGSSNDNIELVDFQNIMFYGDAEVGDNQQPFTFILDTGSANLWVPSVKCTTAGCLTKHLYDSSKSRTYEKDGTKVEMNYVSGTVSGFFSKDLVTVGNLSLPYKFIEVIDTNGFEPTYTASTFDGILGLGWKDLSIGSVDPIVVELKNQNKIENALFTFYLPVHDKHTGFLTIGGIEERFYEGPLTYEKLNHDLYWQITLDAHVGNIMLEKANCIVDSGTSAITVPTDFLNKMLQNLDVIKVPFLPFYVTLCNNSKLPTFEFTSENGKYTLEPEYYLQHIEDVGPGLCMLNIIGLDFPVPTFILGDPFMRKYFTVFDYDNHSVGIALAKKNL
Sequence of Plasmepsin I (P39898 whole entry): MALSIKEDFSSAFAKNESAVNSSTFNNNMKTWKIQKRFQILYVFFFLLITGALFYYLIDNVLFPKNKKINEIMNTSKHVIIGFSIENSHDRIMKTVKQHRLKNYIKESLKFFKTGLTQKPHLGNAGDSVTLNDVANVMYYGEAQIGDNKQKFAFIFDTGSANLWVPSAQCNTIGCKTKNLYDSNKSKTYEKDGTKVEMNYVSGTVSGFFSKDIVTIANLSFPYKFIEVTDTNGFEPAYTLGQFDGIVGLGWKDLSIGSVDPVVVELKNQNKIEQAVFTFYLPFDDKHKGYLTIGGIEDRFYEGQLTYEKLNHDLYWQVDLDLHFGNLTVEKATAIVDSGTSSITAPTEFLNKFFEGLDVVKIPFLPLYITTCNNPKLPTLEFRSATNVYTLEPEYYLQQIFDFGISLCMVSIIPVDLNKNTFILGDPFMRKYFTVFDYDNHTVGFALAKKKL
Sequence of Protease (Q9YQ12 whole entry): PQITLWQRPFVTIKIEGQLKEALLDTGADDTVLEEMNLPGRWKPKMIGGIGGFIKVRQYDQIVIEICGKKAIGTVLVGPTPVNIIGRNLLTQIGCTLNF

Take `O=C(N[C@@H](Cc1ccccc1)[C@@H](O)[C@H](O)[C@H](Cc1ccccc1)NC(=O)c1ccc(F)cc1Cl)c1ccc2c(c1)OCCO2`: the figures for the IC50 in assay [1], in assay [2] and in assay [3] were over 25 µM, 11.8 µM and over 25 µM, respectively.
For `O=C(CC1CCCCC1)N[C@@H](Cc1ccccc1)[C@@H](O)[C@H](O)[C@H](Cc1ccccc1)NC(=O)CC1CCCCC1`, the IC50 in assay [1] was 4.39 µM; in assay [2], 3.91 µM; in assay [3] it was over 25 µM.
As to `O=C(N[C@@H](Cc1ccccc1)[C@@H](O)[C@H](O)[C@H](Cc1ccccc1)NC(=O)c1ccc(F)cc1Cl)c1ccc(F)cc1Cl`, the values for the IC50 in assay [1], in assay [2] and in assay [3] were over 25 µM, over 25 µM and 0.395 µM, respectively. The compound further gave a Ki in assay [3] of 0.4 µM.
Take `CC(C)C[C@H](NC(=O)CC1CCCCC1)[C@@H](O)[C@H](O)[C@H](CC(C)C)NC(=O)CC1CCCCC1`: the IC50 is 2.64 µM in assay [1], over 25 µM in assay [2] and over 25 µM in assay [3].
On to `COc1ccccc1C(=O)N[C@@H](CC(C)C)[C@@H](O)[C@H](O)[C@H](CC(C)C)NC(=O)c1ccccc1OC`, for which the IC50 in assay [1] is over 25 µM; in assay [2] it was over 25 µM; in assay [3] it was 1.31 µM.
`Cc1ccc(C(=O)N[C@@H](Cc2ccccc2)[C@@H](O)[C@H](O)[C@H](Cc2ccccc2)NC(=O)C2CCOC2)cn1` (some centres undefined): the IC50 in assay [1] was over 25 µM; in assay [2] it was 12.7 µM; in assay [3] it was over 25 µM.
